Assays:
[1] = Incubation of 14C‐3‐NOP in liver fractions; type: in vitro ADME; conditions: Sprague-Dawley, rat, liver cytosol
Summary of the method: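 14C-labelled test compound was incubated with or without NAD+ in liver S9, cytosol and microsomes from Sprague–Dawley rat, Wistar Han rat, Beagle dog and human. Aliquots were taken at several time points and the proteins precipitated. Supernatants were analysed by liquid scintillation counting and radio-HPLC, and half-life was derived from the time course.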

[2] = Second in vivo toxicokinetic study, metabolic profile in gut and plasma; design: species or system male Wistar rats
Summary of the method: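 Single oral dose of 500 mg/kg bw 14C-labelled test compound to male Wistar rats. One animal per time point was killed at 1, 2 and 3 h post-dose and blood was collected. Stomach, small intestine, caecum and colon contents were removed for total radioactivity. Metabolites were characterised by NMR and/or LC/MS.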

[3] = Second goat experiment, pre‐dosed 5 days; type: in vivo, lactating goat
[4] = ADME in four lactating cows; type: in vivo
[5] = tested on: Salmonella Typhimurium strains TA98, TA100, TA102, TA1535 and TA1537; assay: Ames microsuspension test; type: cell-based; conditions: 1.6 to 500 μg/plate, with and without metabolic activation
[6] = tested on: L5178Y TK +/− mouse lymphoma; assay: L5178Y TK+/− mouse lymphoma assay; type: cell-based; conditions: up to 1,211 μg/mL, presence and absence of S9‐mix
[7] = tested on: Syrian hamster embryo cells; assay: Cell transformation assay; type: cell-based; conditions: 500 to 2,500 μg/mL, 7 days
Summary of the method: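 GLP in vitro transformation assay in Syrian hamster embryo cells, following the OECD draft proposal (2012). The test compound was given as a continuous 7-day treatment at six concentrations from 500 to 2,500 μg/mL, chosen from a dose-range finding test. The frequency of morphologically transformed colonies was scored against positive and vehicle controls.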

Wistar Han rats = type: in vivo; conditions: males and females; effects on spermatogenesis and corpora lutea
Wistar rats [8] = assay: Prenatal developmental toxicity study; conditions: rat, in vivo
[9] = tested on: New Zealand White rabbits; assay: Prenatal developmental toxicity study; conditions: rabbit, in vivo
Acute inhalation test = type: in vivo, Wistar rats; conditions: Wistar, rat, in vivo, inhaled
Wistar rats [10] = assay: Acute inhalation test; type: in vivo
[11] = tested on: dairy cows, beef cattle and sheep; conditions: 100 mg 3‐NOP/kg DMI; cited from earlier work
[12] = tested on: human lymphoblastoid TK6 cells; assay: In vitro micronucleus assay; conditions: with and without S9, up to 1,220 μg/mL
[13] = Third in vitro rumen fluid trial; conditions: for 3‐NOP concentration remaining after 16 h: 39°C
[14] = Third in vitro rumen fluid trial; conditions: 39°C
[15] = 3.28 mg/kg bw per day, two days labelled

O=[N+]([O-])OCCCO [3‐NOP, propan‐1,3‐diol‐mononitrate]
half-life [1]: 42 min | Intact compound, share of radioactivity in small intestine content ([2]; 1 and 3 h after 500 mg/kg bw): < 4% | Intact compound, share of radioactivity in stomach content ([2]; 1 and 3 h after 500 mg/kg bw): more than 80% | Radioactivity in plasma ([2]; 1 h post‐dose): 713 μg 3‐NOP‐eq/g | Radioactivity in plasma ([2]; 2 h post‐dose): 522 μg 3‐NOP‐eq/g | Radioactivity in plasma ([2]; 3 h post‐dose): 156 μg 3‐NOP‐eq/g | Overall radioactivity recovered ([2]; after 1 h): 88 % of the dose | Overall radioactivity recovered ([2]; after 2 h): 78 % of the dose | Overall radioactivity recovered ([2]; after 3 h): 58 % of the dose | Radioactivity in urine ([2]; urine 0 to 2 h of one animal): 13.7 % of the applied dose | Radioactivity excreted via faeces [3, 15]: 0.71 % of radioactivity totally app | Radioactivity excreted via milk [3, 15]: 4.48 % of radioactivity totally app | Radioactivity excreted via urine [3, 15]: 1.97 % of radioactivity totally app | Radioactivity in the intestinal tract content [3, 15]: 14.87 % of radioactivity totally app | Radioactivity remaining in the total edible tissues [3, 15]: 8.99 % of radioactivity totally app | Total radioactivity excreted [3, 15]: 7.18% | Total recovery at sacrifice [3, 15]: 31.04% | Radioactive residues in plasma ([3]; 0.5 h after the first administration): 2.31 mg 3‐NOP‐equivalents/kg | Plasma radioactivity associated with the plasma protein fraction ([3]; 0.5 h post‐dose): 4.4% | Radioactivity in the aqueous phase of plasma ([3]; 0.5 h post‐dose): 95.6% | Plasma radioactivity associated with the plasma protein fraction ([3]; 24 h post‐dose): 89.4% | Radioactivity in the aqueous phase of plasma ([3]; 24 h post‐dose): 10.6% | Nitrate esters in the aqueous phase of plasma, not detectable (LOD) ([3]; LOD ≤ 0.07): < 0.07 mg/kg | Nitrate esters in the aqueous milk fraction, not detectable (LOD) ([3]; LOD ≤ 0.21): < 0.21 mg/kg | Radioactive residues in plasma ([3]; at sacrifice): 1.6 mg 3‐NOP‐equivalents/kg | Radioactivity excreted via faeces, mean ([4]; 1.8 g/animal per day, 7 days): 2.7 % of radioactivity totally app | Radioactivity excreted via milk, mean ([4]; 1.8 g/animal per day, 7 days): 16.82 % of radioactivity totally app | Radioactivity excreted via urine, mean ([4]; 1.8 g/animal per day, 7 days): 4 % of radioactivity totally app | Radioactivity remaining in the total tissues ([4]; 1.8 g/animal per day, 7 days): 6.2 % of radioactivity totally app | Total radioactivity excreted ([4]; 1.8 g/animal per day, 7 days): 23.5% | Total recovery at sacrifice ([4]; 1.8 g/animal per day, 7 days): approximately 30% | 3‐NOP and NOPA in total excreta, worst‐case scenario ([4]; dairy cows): ≤ 0.2% | Residue in milk, not found above the LOQ ([4]; in vivo): < 8 μg 3‐NOP‐equivalents/kg | Residue in tissues, not found above the LOQ ([4]; in vivo): < 21 μg 3‐NOP‐equivalents/kg | Amount in urine ([4]; urine of one animal (day 2–day 6)): 0.1 % of the dose | Revertant colonies [5]: No significant increase in the mean number of revertant colonies | Mutation frequencies (MF) [6]: No biologically significant increases in MF | Morphologically transformed colonies [7]: No significant increase in the frequency of morphologically transformed colonies | NOAEL (Wistar Han rats): 100 mg 3‐NOP/kg bw per day | Maternal NOAEL (Wistar rats [8]): 300 mg/kg bw per day | NOAEL for maternal and developmental toxicity [9]: at least 450 mg/kg bw per day | LC50 at 4 h (Acute inhalation test): > 5 µg/mL | Mortality (Wistar rats [10]; 1 and 5 mg/L): No mortality occurred | Acute inhalation toxicity class according to the GHS (Wistar rats [10]; rat, in vivo): class 5 | No observed adverse effect concentration (NOAEC) (Wistar rats [10]; rat, in vivo): exceed 5 mg/L | Skin corrosion potential (Skin corrosion study): not corrosive to skin | Decrease of CH4 [11]: about 20% | Micronuclei, overall result [12]: weak increase in micronuclei | 3‐NOP concentration remaining after 16 h ([13]; 1 mg/L, anaerobic, n = 6): 0.9% | 3‐NOP concentration remaining after 16 h ([13]; aerobic control, n = 2): 39.4% | Radioactivity in the non‐dissolved fractions ([13]; sheep, goat and cow rumen fluids, 1 mg/L, 16 h at 39°C, anaerobic): ≤ 5.5% | 3‐NOP concentration remaining after 16 h ([14]; 1 mg/L, anaerobic, n = 6): 0.7% | 3‐NOP concentration remaining after 16 h ([14]; aerobic control, n = 2): 27.9%

Reference: paper PMC8603004 (EFSA Journal, 2021)
